# Results taken from ChEMBL document CHEMBL4038333, “Nonacidic Farnesoid X Receptor Modulators” (J Med Chem, 2017).
# Calls of active or inactive are those of the source. The rule behind the calls is not given here.
# Assays:
# [1] = target: T1, Bile acid receptor (Homo sapiens) (UniProt Q96RI1); assay: Modulation of FXR in human HepG2 cells assessed as induction of BSEP mRNA expression at 10 nM by qRT-PCR analysis; format: cell-based
# T1 sequence (whole entry): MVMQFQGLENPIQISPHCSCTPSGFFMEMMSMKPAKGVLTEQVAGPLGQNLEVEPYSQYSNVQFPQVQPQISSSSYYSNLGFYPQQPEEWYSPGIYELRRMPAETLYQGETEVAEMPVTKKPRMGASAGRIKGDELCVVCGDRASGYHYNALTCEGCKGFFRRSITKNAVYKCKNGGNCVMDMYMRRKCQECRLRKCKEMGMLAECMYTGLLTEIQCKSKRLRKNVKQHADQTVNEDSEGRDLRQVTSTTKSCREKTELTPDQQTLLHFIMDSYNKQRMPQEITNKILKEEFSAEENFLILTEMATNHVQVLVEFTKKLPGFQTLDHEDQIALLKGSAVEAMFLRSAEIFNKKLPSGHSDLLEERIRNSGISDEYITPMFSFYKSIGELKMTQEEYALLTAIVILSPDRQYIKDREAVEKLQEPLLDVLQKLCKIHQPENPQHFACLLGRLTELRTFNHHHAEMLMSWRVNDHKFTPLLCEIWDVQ
# How it was run: (§1)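 HepG2 hepatocarcinoma cells were incubated with the compound at 10 nM. FXR target-gene mRNA was quantified by qRT-PCR (n = 3), with significance at p < 0.05, 0.01 and 0.001.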
# [2] = target: T2, Bile acid receptor (Homo sapiens, UniProt Q96RI1); assay: Transactivation of human FXR expressed in human HeLa cells co-expressing BSEP after 24 hrs by dual-glo luciferase reporter gene assay; format: cell-based; conditions: read-out: EC50
# T2 sequence (Q96RI1 whole entry): T1 sequence (whole entry)
# How it was run: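 Full-length reporter system with constitutive expression of hFXR and hRXR. A constitutive Renilla luciferase served for normalization and as a toxicity control. Maximum relative activation was expressed against a reference FXR agonist at 3 µM, set as 100%.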
# [3] = Half life in human HepG2 cells by HPLC analysis; format: ADME, cell-based
# [4] = Metabolic stability in human HepG2 cells assessed as compound remaining after 24 hrs by HPLC analysis; format: ADME, cell-based; conditions: read-out: Stability
# [5] = target: G-protein coupled bile acid receptor 1 (Homo sapiens) (UniProt Q8TDU6); assay: Agonist activity at TGR5 (unknown origin) expressed in HEK293T cells at 1 uM after 12 to 14 hrs by dual-glo luciferase reporter gene assay; format: cell-based
# G-protein coupled bile acid receptor 1 (Homo sapiens), sequence (Q8TDU6 whole entry): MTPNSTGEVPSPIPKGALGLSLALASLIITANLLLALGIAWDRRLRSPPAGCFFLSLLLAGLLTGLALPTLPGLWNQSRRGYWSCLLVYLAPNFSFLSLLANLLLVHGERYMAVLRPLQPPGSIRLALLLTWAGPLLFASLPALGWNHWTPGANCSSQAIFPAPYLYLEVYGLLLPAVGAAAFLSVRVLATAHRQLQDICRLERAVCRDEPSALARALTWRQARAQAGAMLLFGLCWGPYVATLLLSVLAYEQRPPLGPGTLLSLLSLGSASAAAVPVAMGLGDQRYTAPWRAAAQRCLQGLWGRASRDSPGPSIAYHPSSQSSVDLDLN
# How it was run: (§2)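 Run as a selectivity screen against each listed receptor (14 nuclear receptors plus TGR5), in both agonist and antagonist modes. Test concentration was 1 µM, with n = 3.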
# [6] = target: Nuclear receptor subfamily 1 group I member 2 (Homo sapiens, UniProt O75469); assay: Transactivation of GAL4-tagged human PXR isoform 1 ligand binding domain (138 to 434 residues) expressed in HEK293T cells at 1 uM after 12 to 14 hrs by dual-glo luciferase reporter gene assay; format: cell-based; conditions: hek-293t; how it was run: as §2
# Nuclear receptor subfamily 1 group I member 2, sequence (O75469 whole entry, the tested form may be a part, canonical isoform): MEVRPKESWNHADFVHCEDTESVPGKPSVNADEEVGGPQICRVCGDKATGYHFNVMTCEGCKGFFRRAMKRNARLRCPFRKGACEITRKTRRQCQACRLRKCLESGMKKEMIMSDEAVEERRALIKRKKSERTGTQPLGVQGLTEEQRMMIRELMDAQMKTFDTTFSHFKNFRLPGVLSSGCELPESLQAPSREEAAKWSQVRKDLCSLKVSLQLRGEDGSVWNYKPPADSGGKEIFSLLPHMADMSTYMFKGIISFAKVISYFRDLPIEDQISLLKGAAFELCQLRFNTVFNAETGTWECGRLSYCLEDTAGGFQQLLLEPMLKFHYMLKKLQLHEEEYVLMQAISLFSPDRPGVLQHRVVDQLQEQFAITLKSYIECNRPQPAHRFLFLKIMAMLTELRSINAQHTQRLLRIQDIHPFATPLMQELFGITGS
# [7] = target: Retinoic acid receptor alpha (Homo sapiens) (UniProt P10276); assay: Transactivation of GAL4-tagged human RARalpha1 ligand binding domain (177 to 462 residues) expressed in HEK293T cells at 1 uM after 12 to 14 hrs by dual-glo luciferase reporter gene assay; format: cell-based; conditions: HEK-293T; how it was run: as §2
# Retinoic acid receptor alpha (Homo sapiens), sequence (P10276 whole entry, the tested form may be a part): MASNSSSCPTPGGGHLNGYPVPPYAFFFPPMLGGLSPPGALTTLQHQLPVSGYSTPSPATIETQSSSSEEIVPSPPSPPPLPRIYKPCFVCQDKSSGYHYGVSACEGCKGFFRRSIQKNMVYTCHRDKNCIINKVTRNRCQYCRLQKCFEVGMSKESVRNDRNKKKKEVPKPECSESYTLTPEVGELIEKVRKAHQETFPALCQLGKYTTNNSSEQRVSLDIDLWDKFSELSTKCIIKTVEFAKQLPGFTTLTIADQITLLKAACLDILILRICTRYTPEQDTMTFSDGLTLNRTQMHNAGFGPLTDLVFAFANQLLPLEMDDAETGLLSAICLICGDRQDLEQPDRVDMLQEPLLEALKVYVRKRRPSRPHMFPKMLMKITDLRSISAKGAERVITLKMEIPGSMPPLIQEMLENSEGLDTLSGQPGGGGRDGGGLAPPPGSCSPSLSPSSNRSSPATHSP
# [8] = target: Retinoic acid receptor RXR-gamma (Homo sapiens) (UniProt P48443); assay: Transactivation of GAL4-tagged human RXRgamma ligand binding domain (229 to 463 residues) expressed in HEK293T cells at 1 uM after 12 to 14 hrs by dual-glo luciferase reporter gene assay; format: cell-based; conditions: HEK-293T; how it was run: as §2
# Retinoic acid receptor RXR-gamma (Homo sapiens), sequence (P48443 whole entry, the tested form may be a part): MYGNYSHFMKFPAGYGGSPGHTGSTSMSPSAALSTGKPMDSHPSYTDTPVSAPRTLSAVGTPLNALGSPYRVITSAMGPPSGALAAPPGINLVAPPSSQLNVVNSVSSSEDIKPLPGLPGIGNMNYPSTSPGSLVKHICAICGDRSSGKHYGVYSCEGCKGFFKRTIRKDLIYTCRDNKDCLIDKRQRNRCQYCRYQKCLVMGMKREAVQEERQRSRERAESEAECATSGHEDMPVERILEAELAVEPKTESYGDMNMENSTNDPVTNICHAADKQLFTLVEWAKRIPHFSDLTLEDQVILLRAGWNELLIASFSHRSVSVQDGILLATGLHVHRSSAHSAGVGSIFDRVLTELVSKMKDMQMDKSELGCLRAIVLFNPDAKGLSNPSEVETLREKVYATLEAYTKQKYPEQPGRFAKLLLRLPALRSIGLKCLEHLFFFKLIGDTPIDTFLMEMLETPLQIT
# [9] = target: Retinoic acid receptor RXR-alpha (Homo sapiens) (UniProt P19793); assay: Transactivation of GAL4-tagged human RXRalpha ligand binding domain (225 to 462 residues) expressed in HEK293T cells at 1 uM after 12 to 14 hrs by dual-glo luciferase reporter gene assay; format: cell-based; conditions: HEK-293T; how it was run: as §2
# Retinoic acid receptor RXR-alpha (Homo sapiens), sequence (P19793 whole entry, the tested form may be a part): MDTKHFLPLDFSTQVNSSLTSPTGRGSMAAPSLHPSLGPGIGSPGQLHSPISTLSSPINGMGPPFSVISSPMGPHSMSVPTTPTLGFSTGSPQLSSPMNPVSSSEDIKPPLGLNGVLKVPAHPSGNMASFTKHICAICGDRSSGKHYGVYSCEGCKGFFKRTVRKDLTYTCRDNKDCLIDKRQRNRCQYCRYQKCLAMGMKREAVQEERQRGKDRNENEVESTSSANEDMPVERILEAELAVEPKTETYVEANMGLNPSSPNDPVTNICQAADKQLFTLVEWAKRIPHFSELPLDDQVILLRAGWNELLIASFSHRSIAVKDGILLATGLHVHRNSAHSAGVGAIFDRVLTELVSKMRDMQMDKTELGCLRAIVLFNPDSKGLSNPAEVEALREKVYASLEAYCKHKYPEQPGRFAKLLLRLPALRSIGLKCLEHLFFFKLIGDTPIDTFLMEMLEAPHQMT
# [10] = target: Peroxisome proliferator-activated receptor gamma (Homo sapiens) (UniProt P37231); assay: Transactivation of GAL4-tagged human PPARgamma ligand binding domain expressed in HEK293T cells at 1 uM after 12 to 14 hrs by dual-glo luciferase reporter gene assay; format: cell-based; conditions: HEK-293T; how it was run: as §2
# Peroxisome proliferator-activated receptor gamma (Homo sapiens), sequence (P37231 whole entry, the tested form may be a part, canonical isoform): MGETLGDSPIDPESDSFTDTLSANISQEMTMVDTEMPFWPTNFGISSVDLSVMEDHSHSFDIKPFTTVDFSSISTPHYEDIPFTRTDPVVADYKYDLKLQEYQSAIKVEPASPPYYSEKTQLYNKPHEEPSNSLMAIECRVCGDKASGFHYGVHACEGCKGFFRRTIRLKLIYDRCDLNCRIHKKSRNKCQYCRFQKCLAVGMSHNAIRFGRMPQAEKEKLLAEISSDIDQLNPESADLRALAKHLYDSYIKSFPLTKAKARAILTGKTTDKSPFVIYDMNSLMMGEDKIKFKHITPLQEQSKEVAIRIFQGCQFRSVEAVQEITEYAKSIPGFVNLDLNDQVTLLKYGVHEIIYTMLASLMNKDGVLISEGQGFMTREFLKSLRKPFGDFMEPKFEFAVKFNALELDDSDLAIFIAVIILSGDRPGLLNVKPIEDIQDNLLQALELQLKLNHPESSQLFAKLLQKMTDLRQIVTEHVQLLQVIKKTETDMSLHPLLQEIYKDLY
# [11] = target: Nuclear receptor subfamily 1 group I member 3 (Homo sapiens, UniProt Q14994); assay: Antagonist activity at GAL4-tagged human CAR isoform 6 ligand binding domain (48 to 324 residues) expressed in HEK293T cells at 1 uM after 12 to 14 hrs by dual-glo luciferase reporter gene assay; format: cell-based; conditions: hek-293t; how it was run: as §2
# Nuclear receptor subfamily 1 group I member 3, sequence (Q14994 whole entry, the tested form may be a part, canonical isoform): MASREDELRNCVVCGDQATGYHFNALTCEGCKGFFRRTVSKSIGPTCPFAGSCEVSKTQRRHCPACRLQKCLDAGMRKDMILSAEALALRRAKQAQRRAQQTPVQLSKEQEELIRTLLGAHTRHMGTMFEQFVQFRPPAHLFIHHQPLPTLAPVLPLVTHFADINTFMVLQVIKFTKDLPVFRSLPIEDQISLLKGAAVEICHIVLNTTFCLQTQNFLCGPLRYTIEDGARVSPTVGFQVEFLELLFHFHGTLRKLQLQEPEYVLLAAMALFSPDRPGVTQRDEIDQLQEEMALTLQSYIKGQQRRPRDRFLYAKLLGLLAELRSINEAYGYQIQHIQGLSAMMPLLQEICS
# [12] = target: Vitamin D3 receptor (Homo sapiens) (UniProt P11473); assay: Antagonist activity at GAL4-tagged human VDR isoform 1 ligand binding domain (119 to 427 residues) expressed in HEK293T cells at 1 uM after 12 to 14 hrs by dual-glo luciferase reporter gene assay; format: cell-based; conditions: HEK-293T; how it was run: as §2
# Vitamin D3 receptor (Homo sapiens), sequence (P11473 whole entry, the tested form may be a part, canonical isoform): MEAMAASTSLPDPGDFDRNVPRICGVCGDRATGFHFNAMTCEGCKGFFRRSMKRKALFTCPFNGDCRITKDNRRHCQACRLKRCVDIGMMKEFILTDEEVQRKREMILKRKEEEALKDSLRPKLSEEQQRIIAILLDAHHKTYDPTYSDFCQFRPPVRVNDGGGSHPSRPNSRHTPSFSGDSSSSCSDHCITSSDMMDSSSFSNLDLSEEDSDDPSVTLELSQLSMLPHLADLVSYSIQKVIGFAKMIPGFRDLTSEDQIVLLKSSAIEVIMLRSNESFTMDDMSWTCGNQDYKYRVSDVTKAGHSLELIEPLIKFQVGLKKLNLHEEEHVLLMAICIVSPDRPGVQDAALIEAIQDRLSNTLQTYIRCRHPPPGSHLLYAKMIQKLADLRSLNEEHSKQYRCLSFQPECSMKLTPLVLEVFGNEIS
# [13] = target: Retinoic acid receptor RXR-gamma (Homo sapiens) (UniProt P48443); assay: Antagonist activity at GAL4-tagged human RXRgamma ligand binding domain (229 to 463 residues) expressed in HEK293T cells at 1 uM after 12 to 14 hrs by dual-glo luciferase reporter gene assay; format: cell-based; conditions: HEK-293T; how it was run: as §2
# [14] = target: Retinoic acid receptor RXR-alpha (Homo sapiens) (UniProt P19793); assay: Antagonist activity at GAL4-tagged human RXRalpha ligand binding domain (225 to 462 residues) expressed in HEK293T cells at 1 uM after 12 to 14 hrs by dual-glo luciferase reporter gene assay; format: cell-based; conditions: HEK-293T; how it was run: as §2
# [15] = target: Oxysterols receptor LXR-alpha (Homo sapiens) (UniProt Q13133); assay: Antagonist activity at GAL4-tagged human LXRalpha ligand binding domain expressed in HEK293T cells at 1 uM after 12 to 14 hrs by dual-glo luciferase reporter gene assay; format: cell-based; conditions: HEK-293T; how it was run: as §2
# Oxysterols receptor LXR-alpha (Homo sapiens), sequence (Q13133 whole entry, the tested form may be a part, canonical isoform): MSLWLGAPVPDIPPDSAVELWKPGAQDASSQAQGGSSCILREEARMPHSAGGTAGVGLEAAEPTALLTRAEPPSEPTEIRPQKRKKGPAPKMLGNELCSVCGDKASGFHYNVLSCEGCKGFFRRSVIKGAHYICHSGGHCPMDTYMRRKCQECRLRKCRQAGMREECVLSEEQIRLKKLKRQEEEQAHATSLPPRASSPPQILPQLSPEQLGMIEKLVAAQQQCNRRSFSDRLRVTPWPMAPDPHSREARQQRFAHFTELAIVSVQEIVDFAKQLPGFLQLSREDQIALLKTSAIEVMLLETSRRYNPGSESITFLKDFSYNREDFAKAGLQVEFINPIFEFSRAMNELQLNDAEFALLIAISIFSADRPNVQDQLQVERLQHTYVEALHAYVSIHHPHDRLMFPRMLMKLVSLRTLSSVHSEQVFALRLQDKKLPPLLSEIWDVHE
# [16] = tested on: HeLa; assay: Selectivity ratio for human FXR expressed in human HeLa cells co-expressing BSEP over GAL4-tagged human PXR isoform 1 ligand binding domain (138 to 434 residues) expressed in HEK293T cells; format: cell-based
# [17] = tested on: HeLa; assay: Selectivity ratio for human FXR expressed in human HeLa cells co-expressing BSEP over GAL4-tagged human RARgamma isoform 1 ligand binding domain (179 to 454 residues) expressed in HEK293T cells; format: cell-based
# [18] = tested on: HeLa; assay: Selectivity ratio for human FXR expressed in human HeLa cells co-expressing BSEP over GAL4-tagged human RARalpha1 ligand binding domain (177 to 462 residues) expressed in HEK293T cells; format: cell-based
# [19] = tested on: HeLa; assay: Selectivity ratio for human FXR expressed in human HeLa cells co-expressing BSEP over GAL4-tagged human RXRbeta isoform 1 ligand binding domain (294 to 533 residues) expressed in HEK293T cells; format: cell-based
# [20] = tested on: HeLa; assay: Selectivity ratio for human FXR expressed in human HeLa cells co-expressing BSEP over GAL4-tagged human LXRbeta ligand binding domain expressed in HEK293T cells; format: cell-based
# [21] = tested on: HeLa; assay: Selectivity ratio for human FXR expressed in human HeLa cells co-expressing BSEP over GAL4-tagged human LXRalpha ligand binding domain expressed in HEK293T cells; format: cell-based
# [22] = target: T1, Bile acid receptor (Homo sapiens); assay: Modulation of FXR in human HepG2 cells assessed as induction of OSTalpha mRNA expression at 10 nM by qRT-PCR analysis; format: cell-based; how it was run: as §1
# [23] = target: T1, Bile acid receptor (Homo sapiens); assay: Modulation of FXR in human HepG2 cells assessed as suppression of CYP7A1 mRNA expression at 10 nM by qRT-PCR analysis; format: cell-based; how it was run: as §1
smiles,measurement,setting,value
COc1ccc(CNc2c(-c3cc(Cl)ccn3)nc3ccc(Cl)cn23)cc1,Activity,[1],Active
same,EC50,[2],0.3 nM
same,half-life,[3],1.5 to 2 h
same,remaining at 24 h,[4],12%
same,Activity,[5],inactive
same,Activity,[6],Not Active
same,Activity,[7],inactive
same,Activity,[8],inactive
same,Activity,[9],inactive
same,Activity,[10],inactive
same,inhibition (INH),[11],Not Active
same,inhibition,[12],inactive
same,inhibition,[13],inactive
same,inhibition,[14],inactive
same,inhibition,[15],inactive
same,Selectivity ratio,[16],3000
same,Selectivity ratio,[17],3000
same,Selectivity ratio,[18],3000
same,Selectivity ratio,[19],3000
same,Selectivity ratio,[20],3000
same,Selectivity ratio,[21],3000
same,Activity,[22],Active
same,Activity,[23],Active
